From ChEMBL document CHEMBL3102712, “Targeting the Warburg Effect in cancer; relationships for 2-arylpyridazinones as inhibitors of the key glycolytic enzyme 6-phosphofructo-2-kinase/2,6-bisphosphatase 3 (PFKFB3)” (Bioorg Med Chem, 2014)
Active and inactive are the calls of the source. The rule behind the calls is not given here.

Legend:
[1] = molecular target: T1, 6-phosphofructo-2-kinase/fructose-2,6-bisphosphatase 3 (Homo sapiens, UniProt Q16875); test: Inhibition of PFKFB3-mediated glycolysis in human MDA-MB-231 cells assessed as extracellular acidification rate at 10 uM after 2 hrs; format: cell-based
T1 sequence (Q16875 whole entry): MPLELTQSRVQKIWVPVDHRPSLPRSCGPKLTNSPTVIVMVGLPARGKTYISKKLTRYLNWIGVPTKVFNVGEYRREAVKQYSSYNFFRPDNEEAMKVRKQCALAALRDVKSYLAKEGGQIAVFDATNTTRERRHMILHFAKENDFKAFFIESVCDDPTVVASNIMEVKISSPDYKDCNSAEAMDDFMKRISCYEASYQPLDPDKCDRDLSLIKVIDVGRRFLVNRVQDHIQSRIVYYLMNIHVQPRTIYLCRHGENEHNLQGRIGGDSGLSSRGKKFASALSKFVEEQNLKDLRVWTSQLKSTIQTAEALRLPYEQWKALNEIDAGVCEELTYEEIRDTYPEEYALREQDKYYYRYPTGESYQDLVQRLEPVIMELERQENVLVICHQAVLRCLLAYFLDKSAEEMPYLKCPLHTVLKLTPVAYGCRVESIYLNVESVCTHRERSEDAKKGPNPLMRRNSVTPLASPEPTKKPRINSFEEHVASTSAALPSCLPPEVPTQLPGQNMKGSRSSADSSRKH
In short: (§1)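 MDA-MB-231 cells were seeded at 15,000/well for 24 h, then switched to assay medium in an XF24 analyzer. After 2 baseline readings, compound (10 µM) was injected and ECAR tracked for 2 h. 2-Deoxyglucose (100 mM) was then injected as positive control and ECAR followed 32 min more. ECAR was expressed as % of baseline, with protein measured by BCA after RIPA lysis; n = 3.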

[2] = molecular target: T1, 6-phosphofructo-2-kinase/fructose-2,6-bisphosphatase 3; test: Inhibition of PFKFB3 (unknown origin)
[3] = molecular target: T1, 6-phosphofructo-2-kinase/fructose-2,6-bisphosphatase 3; test: Inhibition of human recombinant GST-tagged PFKFB3 expressed in Escherichia coli BL21(DE3) using fructose 6-phosphate as substrate preincubated for 30 mins before substrate addition measured after 60 mins by kinase-glo assay
In short: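 GST-tagged human PFKFB3 was purified on glutathione sepharose. The compound was preincubated with enzyme for 30 min at 30 °C in 40 mM Tris pH 7.5, 20 mM MgCl2, 0.1 mg/mL BSA. ATP and F6P were then added in buffer containing 25 µM ATP and 1.25 mM F6P, for 60 min at 30 °C. Remaining ATP was read by Kinase-Glo luminescence. IC50 came from nonlinear regression, mean ± SD of ≥3 independent experiments.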

[4] = molecular target: T1, 6-phosphofructo-2-kinase/fructose-2,6-bisphosphatase 3; test: Inhibition of PFKFB3-mediated glycolysis in human MDA-MB-231 cells assessed as extracellular acidification rate at 10 uM after 60 mins; format: cell-based; in short: as §1
[5] = molecular target: T1, 6-phosphofructo-2-kinase/fructose-2,6-bisphosphatase 3; conditions: 250 uM
[6] = molecular target: T1, 6-phosphofructo-2-kinase/fructose-2,6-bisphosphatase 3; test: Inhibition of PFKFB3 in human HeLa cells assessed as reduction of fructose 2,6-bisphosphate level at IC50 after 8 hrs; format: cell-based
[7] = molecular target: T1, 6-phosphofructo-2-kinase/fructose-2,6-bisphosphatase 3; test: Inhibition of PFKFB3 in human HeLa cells assessed as reduction of lactate secretion at IC50 after 8 hrs; format: cell-based
[8] = Solubility of the compound; format: physicochemical

SMILES | IC50 [3] | other results
O=C(/C=C/c1cccnc1)c1ccncc1 |  | inhibition [1]: inactive; IC50 [2]: 25 µM
CC(=O)c1nnn(-c2cnn(-c3ccc(Cl)cc3)c(=O)c2Br)c1C | 7 µM | inhibition [4]: 30%
CC(=O)c1nnn(-c2cnn(Cc3ccccc3)c(=O)c2Br)c1C | 3.4 µM | 
CC(=O)c1nnn(-c2cnn(-c3ccc(OC(F)(F)F)cc3)c(=O)c2Br)c1C | 9.1 µM | inhibition [4]: 30%
CC(=O)c1nnn(-c2cnn(Cc3ccccc3)c(=O)c2)c1C | > 10000 µM | 
CC(=O)c1nnn(-c2cnn(-c3cncnc3)c(=O)c2Br)c1C | 9.6 µM | inhibition [4]: 30%
CC(=O)c1nnn(-c2cnn(-c3ccc(C#N)cc3)c(=O)c2Br)c1C | 8.4 µM | 
CC(=O)c1nnn(-c2cnn(-c3ccccc3)c(=O)c2I)c1C | 13 µM | 
O=c1c(Br)c(N2CCOCC2)cnn1-c1ccccc1 | > 1000 µM | 
O=c1c(Br)c(NCC2CCCO2)cnn1-c1ccccc1 (stereo unspecified) | > 1000 µM | 
CC(=O)c1nnn(-c2cnn(-c3ccccc3)c(=O)c2Cl)c1C | 26 µM | 
O=C(/C=C/c1ccc2ccccc2n1)c1ccncc1 | > 1000 µM | inhibition [5]: 26%
CCOc1c(-n2nnc(C(C)=O)c2C)cnn(-c2ccccc2)c1=O | > 1000 µM | 
NC(=O)CNc1cnn(-c2ccccc2)c(=O)c1Br | > 1000 µM | 
CC(=O)c1nnn(-c2cnn(Cc3ccc(NCCN(C)C)cc3)c(=O)c2Br)c1C | > 500 µM | 
N#Cc1cccc2c1CCN(c1cnn(-c3ccccc3)c(=O)c1Br)C2 | > 500 µM | 
CC(=O)c1nnn(-c2cnn(-c3ccccc3)c(=O)c2Br)c1C | 7.4 µM | inhibition [1]: inactive
CCOC(=O)c1cn(-c2cnn(-c3ccccc3)c(=O)c2N2CC3(COC3)C2)nn1 | 55 µM | 
O=C(O)c1ccc(NS(=O)(=O)c2cccc3ccccc23)cc1O | 27 µM | IC50 [2]: 27 µM
CC(=O)c1nnn(-c2cnn(-c3ccccc3)c(=O)c2C(C)C)c1C | > 500 µM | 
CC(=O)c1nnn(-c2cnn(Cc3ccc(I)cc3)c(=O)c2Br)c1C | 8.7 µM | 
CC(=O)c1nnn(-c2cnn(CCCc3ccccc3)c(=O)c2Br)c1C | 11 µM | inhibition [4]: 30%
CC(=O)c1nnn(-c2cnn(CCc3ccccc3)c(=O)c2Br)c1C | 2.6 µM | 
O=c1c(Br)c(N2CC3(COC3)C2)cnn1-c1ccccc1 | > 1000 µM | 
O=c1c(-c2ccc(O)cc2)coc2c(O)c(O)ccc12 |  | inhibition [6]: 40%; inhibition [7]: > 30%
O=C(c1ccncc1)c1cc2c(ccc3ccccc32)[nH]1 |  | solubility [8]: Insoluble; IC50 [2]: > 1000 µM
